Reference: PubChem BioAssay
Records with an inconclusive call do not appear.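 The calls were made as follows, unless noted: active = viability increase at or above a cutoff of the median across tested compounds plus 3 SD (cut at about 8.5% in these data, passing the limit was not always enough); inconclusive = some gains above the cutoff, reason not given; inactive = the rest.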

Legend:
[1] = OD615 S. cerevisiae growth inhibition, permissive medium, pilot counter-assay, permissive growth control for S. cerevisiae lifespan shortening project (AID 705;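 active = growth inhibition above 25% in both replicates, a cutoff set 3 SD above the mean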); conditions: OD615, 24 h, at 10 µM, stronger effect = higher value
Outline: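 Material: engineered DeaD yeast; compound dosing: one dose 10 µM, DMSO 0.25% final; measure: yeast growth inhibition indicated by reduced 24 h OD615; detection: OD615 turbidity read; incubation: cells pre-grown 4 h, then 24 h compound exposure, 30 °C humidified; medium: permissive synthetic complete medium with raffinose and galactose carbon sources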

[2] = Restrictive medium S. cerevisiae growth inhibition, OD615, pilot screen of yeast lifespan reduction project, restrictive growth control (AID 706;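 active = growth inhibition above a set limit, 3 SD over mean compound inhibition, in both replicates, cut at about 43% in these data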;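 also: modified DeaD lifespan yeast strain shifted to restrictive glucose medium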); conditions: OD615, 48 h, at 10 µM, stronger effect = higher value
Outline: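 material = engineered S. cerevisiae DeaD strain | medium = glucose-based CSMM-D restrictive medium | times = 4 h pre-incubation, 48 h exposure at 30 °C | technique = OD615 absorbance reading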

[3] = viability gain of MRP-1-high H69AR cells under doxorubicin, pilot screen, MRP-1 activator project, CellTiter-Glo, duplicate (AID 807); conditions: H69AR viability with doxorubicin, CellTiter-Glo luminescence; at 10 µM; stronger effect = higher value;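 also: compound pretreatment 18-22 h then 72 h combined with doxorubicin; 0% = doxorubicin alone and 100% = vehicle without doxorubicin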
[4] = growth suppression of beta-catenin knockout HCT116, pilot screen, human colon tumor cells (AID 823;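 active = cell viability at or below a set limit in both duplicate runs, the limit being the all-compound median minus 4 SD, cut at about 23% in these data, passing the limit was not always enough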;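 also: 0% = wells killed by 20 µM Hyamine and 100% = untreated DMSO cell wells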); conditions: CellTiter-Glo, 60 h, at 10 µM, stronger effect = lower value
[5] = growth suppression of PTEN-deleted HCT116, pilot screen, cell-based, HCT116 clonal line, CellTiter-Glo (AID 824;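 active = viability at or below 27.92% in each of two runs, the all-compound median minus 4 SD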;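 also: 0% = 20 µM Hyamine control and 100% = vehicle cell control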); conditions: 60 h, at 10 µM, stronger effect = lower value
[6] = inhibitors of the yeast RAM network, pilot screen, dse1pr::URA3 reporter, 5-FOA selection (AID 869;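 active = inhibition over a set limit, the all-compound mean plus 3 SD, in both replicate runs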;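 also: 0% = DMSO wells with no growth and 100% = 10 µM 1-NA-PP1 with full growth; RAM network block rescues cells from 5-FOA so hits raise OD615 growth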); conditions: S. cerevisiae dse1pr::URA3 5-FOA growth, OD615, 2 d; at 10 µM; stronger effect = higher value; strain carries analog-sensitive mutant Cbk1 kinase
[7] = RAM signaling pathway blockade in yeast – S. cerevisiae, Pdr1DBD-CYC8 efflux-inhibited sensitized strain, primary screen (AID 1298;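 active = RAM network inhibition above 8.4% in each of two replicates, 3 SD over the compound average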;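 also: 0% = DMSO untreated cells without growth and 100% = 10 µM 1-NA-PP1 full growth; higher means more yeast growth rescued from 5-FOA killing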); conditions: S. cerevisiae cbk1-as DSE1-URA3 strain, 5-FOA growth OD615, 2 d; at 50 µM; stronger effect = higher value

Cc1[nH]c2ccccc2c1SCCN
inactive: growth inhibition [1] -9.76% | growth inhibition [2] -12.4% | viability increase [3] -5.96% | viability [4] 73.9% | viability [5] 62.9% | inhibition [6] 2.34% | RAM network inhibition [7] 1.7%

CCOCCn1c(CN2CCC(C)CC2)nc2c1c(=O)n(C)c(=O)n2C
inactive: growth inhibition [1] 7.15% | growth inhibition [2] -2.44% | viability increase [3] -1.22% | viability [4] 91.8% | viability [5] 91.5% | inhibition [6] 0.02% | RAM network inhibition [7] -0.56%

Cc1ccccc1C(=O)Nc1ccc2nc3n(c(=O)c2c1)CCC3
inactive: growth inhibition [1] -2.17% | growth inhibition [2] 0.31% | viability increase [3] 0.79% | viability [4] 106% | viability [5] 104% | inhibition [6] 0.085% | RAM network inhibition [7] 4.34%

Cc1ccc(CSc2nnc(Cn3c(=O)sc4ccccc43)n2C)cc1
inactive: growth inhibition [1] -10.6% | growth inhibition [2] 5.88% | viability increase [3] 2.44% | viability [4] 95.8% | viability [5] 88.2% | inhibition [6] 2.75% | RAM network inhibition [7] 6.03%

CCC(=O)NCCc1cc2ccc(C)cc2[nH]c1=O
inactive: growth inhibition [1] -3.85% | growth inhibition [2] -15.4% | viability increase [3] -1.94% | viability [4] 110% | viability [5] 93.8% | inhibition [6] 2.58% | RAM network inhibition [7] 0.78%

COc1ccc(C2C3=C(CCCC3=O)Nc3nc(SCc4ccc(C(=O)O)cc4)nn32)cc1OC (configuration not stated)
inactive: growth inhibition [1] -7.69% | growth inhibition [2] -1.59% | viability increase [3] -0.88% | viability [4] 92.8% | viability [5] 95.3% | inhibition [6] 3.18% | RAM network inhibition [7] 3.48%

O=C(Cn1ncc2c(=O)oc3ccccc3c21)N(Cc1ccco1)C1CCCCC1
inactive: growth inhibition [1] -4.29% | growth inhibition [2] -1.01% | viability increase [3] -4.59% | viability [4] 92.5% | viability [5] 94.6% | inhibition [6] 2.71% | RAM network inhibition [7] 5.12%

COc1ccccc1CNC(=O)CCn1c(=O)oc2ccccc21
inactive: growth inhibition [1] 5.65% | growth inhibition [2] 6.41% | viability increase [3] -3.05% | viability [4] 104% | viability [5] 96.2% | inhibition [6] 2.48% | RAM network inhibition [7] 5.75%

Cc1oc(-c2ccc(Cl)cc2)nc1CN1CCCC(C(=O)NCCCN2CCCC2=O)C1 (configuration not stated)
inactive: growth inhibition [1] -14.7% | growth inhibition [2] -21.4% | viability increase [3] -0.61% | viability [4] 63.8% | viability [5] 78.7% | inhibition [6] 1.73% | RAM network inhibition [7] 0.96%

CC(c1ccccc1)N1CNc2c(c(=O)n(C)c(=O)n2C)C1 (configuration not stated)
inactive: growth inhibition [1] -8.04% | growth inhibition [2] 2.52% | viability increase [3] -1.82% | viability [4] 94.3% | viability [5] 92.2% | inhibition [6] 0.02% | RAM network inhibition [7] 0.77%

COc1ccc(-n2c(Cc3cc(=O)[nH]c(=O)[nH]3)nnc2SCC(=O)N2CCCC2)cc1
inactive: growth inhibition [1] -4.92% | growth inhibition [2] -0.375% | viability increase [3] 0.36% | viability [4] 101% | viability [5] 97.9% | inhibition [6] 0.805% | RAM network inhibition [7] 0.42%

COc1ccc(S(=O)(=O)N(CCc2ccccc2)CC(=O)O)cc1OC
inactive: growth inhibition [1] -1.68% | growth inhibition [2] 10.5% | viability increase [3] 0.57% | viability [4] 97.6% | viability [5] 102% | inhibition [6] 1.35% | RAM network inhibition [7] 1.09%

Cc1cccc(NCc2nc(-c3ccccc3)no2)c1
inactive: growth inhibition [1] -2.16% | growth inhibition [2] 9.07% | viability increase [3] 2.88% | viability [4] 107% | viability [5] 106% | inhibition [6] 2.41% | RAM network inhibition [7] 3.44%

COc1ccc(-c2nnc(NC(=O)C(C)C)s2)c(OC)c1
inactive: growth inhibition [1] -18.6% | growth inhibition [2] -10.3% | viability increase [3] -2.16% | viability [4] 96% | viability [5] 88.8% | inhibition [6] 4.28% | RAM network inhibition [7] 9.53%

CCOC(=O)N1CCC(NC(=O)c2ccc(CS(=O)(=O)c3ccc(OC)cc3)o2)CC1
inactive: growth inhibition [1] 5.7% | growth inhibition [2] -8.08% | viability increase [3] -2.5% | viability [4] 104% | viability [5] 94.1% | inhibition [6] 1.96% | RAM network inhibition [7] 1.82%

COC(=O)C1=CN(CC2CCCO2)C=C(C(=O)OC)C1c1ccsc1 (configuration not stated)
inactive: growth inhibition [1] -22.4% | growth inhibition [2] -3.27% | viability increase [3] -4.97% | viability [4] 92.1% | viability [5] 97.5% | inhibition [6] 0.125% | RAM network inhibition [7] 4.53%

COc1ccccc1N1CSC2=C(C#N)C(c3ccc(SC)cc3)CC(=O)N2C1 (configuration not stated)
inactive: growth inhibition [1] -1.16% | growth inhibition [2] 15.8% | viability increase [3] -5.15% | viability [4] 102% | viability [5] 94.7% | inhibition [6] 1.7% | RAM network inhibition [7] 3.52%

O=C(Cn1cc2c(n1)CCCC2)Nc1ccccc1Cl
inactive: growth inhibition [1] -4.82% | growth inhibition [2] -3.03% | viability increase [3] -1.53% | viability [4] 99.4% | viability [5] 98.9% | inhibition [6] 1.91% | RAM network inhibition [7] 1.47%

O=C(CN1CCN(C2CCCCC2)CC1)c1ccc2cc[nH]c2c1
inactive: growth inhibition [1] 5.4% | growth inhibition [2] 2.7% | viability increase [3] -3.56% | viability [4] 94% | viability [5] 85.7% | inhibition [6] 1.9% | RAM network inhibition [7] -1.26%

COc1ccc(-c2nc(CS(=O)CC(=O)NCc3cccnc3)c(C)o2)cc1 (configuration not stated)
inactive: growth inhibition [1] 2.57% | growth inhibition [2] -2.7% | viability increase [3] -4.05% | viability [4] 89.3% | viability [5] 92.5% | inhibition [6] 1.14% | RAM network inhibition [7] 1.62%

Cc1cc(C)c2c(N)c(C(=O)Nc3nccs3)sc2n1
inactive: growth inhibition [1] 0.355% | growth inhibition [2] 16.4% | viability increase [3] -5.52% | viability [4] 87.8% | viability [5] 90.5% | inhibition [6] 2% | RAM network inhibition [7] -0.11%

CCCCN(CC)CCNC(=O)Cn1cnc2sc(C)c(S(=O)(=O)N3CCOCC3)c2c1=O
inactive: growth inhibition [1] -7.83% | growth inhibition [2] 0.72% | viability increase [3] -0.05% | viability [4] 99.5% | viability [5] 98.4% | inhibition [6] 2.3% | RAM network inhibition [7] 0.78%

COCCNC(=O)c1cc2c(-c3ccc(Cl)cc3)nn(C)c2s1
inactive: growth inhibition [1] 3.03% | growth inhibition [2] 8.65% | viability increase [3] -6% | viability [4] 64.6% | viability [5] 71% | inhibition [6] 0.32% | RAM network inhibition [7] 10.4%

Cn1c(Cn2c(=O)sc3ccccc32)nnc1SCC(=O)Nc1ccc(Cl)cc1
inactive: growth inhibition [1] -9.07% | growth inhibition [2] -17.2% | viability increase [3] -3.25% | viability [4] 98.6% | viability [5] 89% | inhibition [6] 3.06% | RAM network inhibition [7] 5.32%

CC(Oc1ccc(Cl)cc1Cl)C(=O)NCCCN(C)C (configuration not stated)
inactive: growth inhibition [1] -0.77% | growth inhibition [2] 4.78% | viability increase [3] -2.25% | viability [4] 99.6% | viability [5] 100% | inhibition [6] 1.79% | RAM network inhibition [7] 0.78%

O=C(CN1CCN(Cc2ccc(Cl)cc2)C1=O)NCCN1CCCC1
inactive: growth inhibition [1] 1.2% | growth inhibition [2] 9.72% | viability increase [3] -0.85% | viability [4] 107% | viability [5] 96.7% | inhibition [6] 1.54% | RAM network inhibition [7] 1.2%

CCCCOC(=O)Nc1sc2c(c1C(=O)OC)CCC2
inactive: growth inhibition [1] -6.32% | growth inhibition [2] 6.97% | viability increase [3] -2.72% | viability [4] 96.2% | viability [5] 92.4% | inhibition [6] 0.325% | RAM network inhibition [7] 8.11%

COc1ccc(C2(CNC(C)=O)CCOCC2)cc1OC
inactive: growth inhibition [1] -14.1% | growth inhibition [2] -2.29% | viability increase [3] 1.21% | viability [4] 103% | viability [5] 97.8% | inhibition [6] 2.54% | RAM network inhibition [7] -0.32%

CCOC(=O)N1CCN(C(=O)CSc2nnc(-c3ccc(C(C)(C)C)cc3)o2)CC1
inactive: growth inhibition [1] -7.79% | growth inhibition [2] 8.32% | viability increase [3] -1.07% | viability [4] 85.2% | viability [5] 83.7% | inhibition [6] 0.505% | RAM network inhibition [7] 1.1%

COc1ccccc1N1CCN(C(=O)c2sc3nc(-c4ccc(F)cc4)cn3c2C)CC1
inactive: growth inhibition [1] -6.38% | growth inhibition [2] 2.76% | viability increase [3] -1.57% | viability [4] 57.6% | viability [5] 58.8% | inhibition [6] 0.235% | RAM network inhibition [7] 1.42%

COC1=CC(=O)OC12CCCCC2
inactive: growth inhibition [1] 3.99% | growth inhibition [2] -2.73% | viability increase [3] -0.88% | viability [4] 94.7% | viability [5] 95.8% | inhibition [6] 1.27% | RAM network inhibition [7] 2.11%

CCOC(=O)N1CCN(c2ccc3nnnn3n2)CC1
inactive: growth inhibition [1] -4.75% | growth inhibition [2] 1.97% | viability increase [3] 0.77% | viability [4] 101% | viability [5] 101% | inhibition [6] 0.275% | RAM network inhibition [7] 0.43%

c1ccc2c(c1)nc(NCC1CCCO1)c1nnnn12 (configuration not stated)
inactive: growth inhibition [1] -4.03% | growth inhibition [2] 4.6% | viability increase [3] -3.64% | viability [4] 101% | viability [5] 97.6% | inhibition [6] 1.34% | RAM network inhibition [7] 2.87%

COCCNC(=O)CS(=O)(=O)Cc1nc(-c2ccc(C)cc2)oc1C
inactive: growth inhibition [1] -7.2% | growth inhibition [2] -29% | viability increase [3] -0.43% | viability [4] 95.1% | viability [5] 95.3% | inhibition [6] -0.325% | RAM network inhibition [7] 3.68%

Cc1cccc(NC(=O)CN(C)S(=O)(=O)c2cccc3cccnc23)c1
inactive: growth inhibition [1] 2.15% | growth inhibition [2] -0.265% | viability increase [3] 1.15% | viability [4] 96.5% | viability [5] 96.1% | inhibition [6] 0.01% | RAM network inhibition [7] -0.41%

COc1ccc(NC(=O)CSc2nnc(-c3ccccn3)n2N)cc1
inactive: growth inhibition [1] -5.41% | growth inhibition [2] 13.7% | viability increase [3] -0.74% | viability [4] 101% | viability [5] 97.3% | inhibition [6] 0.535% | RAM network inhibition [7] 4.82%
